# How the values were obtained:
# [1] = target: T1, Human immunodeficiency virus type 1 reverse transcriptase (Human immunodeficiency virus 1, UniProt Q72547); assay: Inhibition of HIV-1 Reverse transcriptase using poly-(ra)-oligo(dt) as the template primer.; conditions: read-out: IC50
# Procedure, shortened: (§1)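 Purified p66/51 HIV-1 reverse transcriptase. Inhibition read as incorporation of [32P]-TTP into poly(rA)·oligo(dT) or of [32P]GTP into poly(rC)·oligo(dG) homopolymer template-primer.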
# [2] = target: T1, Human immunodeficiency virus type 1 reverse transcriptase; assay: Inhibition of HIV-1 Reverse transcriptase using poly-(rc)-oligo(dg) as the template primer.; procedure, shortened: as §1
# CEM-SS [3] = assay: 50% inhibitory concentration for cytopathicity of HIV-1 RF in CEM-SS cells; NA=Not active (EC50 uM); assay type: functional, cell-based, Homo sapiens
# Procedure, shortened: (§2)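 CEM-SS cells infected with HIV-1 RF; drug-induced protection from viral cytopathic effect read by XTT, as percent of uninfected drug-free control. EC50 is the concentration giving 50% protection. Triplicate wells on each plate, two sister plates; the plate EC50s (each a triplicate average) were averaged. XTT results were confirmed by supernatant RT and p24 levels. NA means no inhibition up to the concentration cytotoxic to uninfected cells.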
# CCRF-CEM = assay: Concentration inhibiting 50% of mock-infected CEM cells.; assay type: functional; conditions: Homo sapiens
# Procedure, shortened: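 Uninfected (mock-infected) CEM-SS cultures exposed to drug. Viability by XTT, expressed as percent of drug-free control. CC50 is the concentration causing 50% cell death. Triplicates on each plate, two sister plates averaged.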
# CEM-SS [4] = assay: 50% inhibitory concentration for cytopathicity of HIV-1 RF in CEM-SS cells.; assay type: functional, cell-based; conditions: Homo sapiens; procedure, shortened: as §2
# [5] = Therapeutic index was determined for the compound as CC50/EC50; conditions: read-out: TI
# Procedure, shortened: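 Ratio of CC50 (XTT viability, uninfected CEM-SS) to EC50 (XTT protection from HIV-1 RF cytopathicity in CEM-SS). Both values come from triplicates on each plate, two sister plates averaged. NA means no antiviral inhibition up to the cytotoxic concentration.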
# [6] = tested on: Human immunodeficiency virus 1; assay: Inhibition of cytopathic effect of HIV-1 strain wild type enzyme NL4-3 in CEM-SS cells.; assay type: functional, organism-based; conditions: Human immunodeficiency virus 1, CEM-SS
# CEM-SS [7] = assay: Fold resistance of HIV-1 RT containing the specified mutation V108I in CEM-SS cells; assay type: functional, Homo sapiens
# Procedure, shortened: (§3)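 Fold resistance of mutant HIV-1 viruses whose RT carries the listed mutation(s), measured against a virus containing wild-type NL4-3 RT. Anti-HIV readout by CEM-SS cytopathic-effect protection.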
# CEM-SS [8] = assay: Fold resistance of HIV-1 RT containing the specified mutation V106A in CEM-SS cells; assay type: functional, Homo sapiens; procedure, shortened: as §3
# CEM-SS [9] = assay: Inhibition of cytopathic effect of HIV-1 RT containing the specified mutation A98G in CEM-SS cells.; assay type: functional, cell-based, Homo sapiens
# CEM-SS [10] = assay: Inhibition of cytopathic effect of HIV-1 RT containing the specified mutation L100I resistant to AZT in CEM-SS cells.; assay type: functional, cell-based, Homo sapiens
# CEM-SS [11] = assay: Inhibition of cytopathic effect of HIV-1 RT containing the specified mutation L100I in CEM-SS cells.; assay type: functional, cell-based, Homo sapiens
# CEM-SS [12] = assay: Fold resistance of HIV-1 RT containing the specified mutation Y181C resistant to AZT in CEM-SS cells; assay type: functional, Homo sapiens; procedure, shortened: as §3
# CEM-SS [13] = assay: Inhibition of cytopathic effect of HIV-1 RT containing the specified mutation V179D in CEM-SS cells.; assay type: functional, cell-based, Homo sapiens
# CEM-SS [14] = assay: Inhibition of cytopathic effect of HIV-1 RT containing the specified mutation V108I in CEM-SS cells.; assay type: functional, cell-based, Homo sapiens
# CEM-SS [15] = assay: Inhibition of cytopathic effect of HIV-1 RT containing the specified mutation Y181C in CEM-SS cells.; assay type: functional, cell-based, Homo sapiens
# CEM-SS [16] = assay: Fold resistance of HIV-1 RT containing the specified mutation K101E in CEM-SS cells; NC=No significant change in sensitivity; assay type: functional, cell-based; conditions: Homo sapiens; procedure, shortened: as §3
# CEM-SS [17] = assay: Inhibition of cytopathic effect of HIV-1 RT containing the specified mutation K103N in CEM-SS cells.; assay type: functional, cell-based, Homo sapiens
# CEM-SS [18] = assay: Fold resistance of HIV-1 RT containing the specified mutation Y181C in CEM-SS cells; assay type: functional, Homo sapiens; procedure, shortened: as §3
# CEM-SS [19] = assay: Fold resistance of HIV-1 RT containing the specified mutation L74V in CEM-SS cells; S=Enhanced sensitivity; assay type: functional, cell-based; conditions: Homo sapiens; procedure, shortened: as §3
# CEM-SS [20] = assay: Fold resistance of HIV-1 RT containing the specified mutation L100I in CEM-SS cells; assay type: functional, Homo sapiens; procedure, shortened: as §3
# CEM-SS [21] = assay: Fold resistance of HIV-1 RT containing the specified mutation Y188C in CEM-SS cells; assay type: functional, Homo sapiens; procedure, shortened: as §3
# CEM-SS [22] = assay: Inhibition of cytopathic effect of HIV-1 RT containing the specified mutation 4X resistant to AZT in CEM-SS cells.; assay type: functional, cell-based; conditions: Homo sapiens
# CEM-SS [23] = assay: Fold resistance of HIV-1 RT containing the specified mutation K103N in CEM-SS cells; assay type: functional, Homo sapiens; procedure, shortened: as §3
# CEM-SS [24] = assay: Inhibition of cytopathic effect of HIV-1 RT containing the specified mutation V106A in CEM-SS cells.; assay type: functional, cell-based, Homo sapiens
# CEM-SS [25] = assay: Inhibition of cytopathic effect of HIV-1 RT containing the specified mutation Y181C resistant to AZT in CEM-SS cells.; assay type: functional, cell-based, Homo sapiens
# CEM-SS [26] = assay: Fold resistance of HIV-1 RT containing the specified mutation V179D in CEM-SS cells; assay type: functional, Homo sapiens; procedure, shortened: as §3
# CEM-SS [27] = assay: Fold resistance of HIV-1 RT containing the specified mutation L100I resistant to AZT in CEM-SS cells; assay type: functional, Homo sapiens; procedure, shortened: as §3
# CEM-SS [28] = assay: Fold resistance of HIV-1 RT containing the specified mutation 4X resistant to AZT in CEM-SS cells; NC=No significant change in sensitivity; assay type: functional, cell-based; conditions: Homo sapiens; procedure, shortened: as §3
# CEM-SS [29] = assay: Inhibition of cytopathic effect of HIV-1 RT containing the specified mutation L74V in CEM-SS cells.; assay type: functional, cell-based, Homo sapiens
# CEM-SS [30] = assay: Fold resistance of HIV-1 RT containing the specified mutation A98G in CEM-SS cells; assay type: functional, Homo sapiens; procedure, shortened: as §3
# CEM-SS [31] = assay: Inhibition of cytopathic effect of HIV-1 RT containing the specified mutation K101E in CEM-SS cells.; assay type: functional, cell-based, Homo sapiens
# CEM-SS [32] = assay: Inhibition of cytopathic effect of HIV-1 RT containing the specified mutation Y188C in CEM-SS cells.; assay type: functional, cell-based, Homo sapiens
# [33] = target: T1, Human immunodeficiency virus type 1 reverse transcriptase; assay: Inhibition of HIV-1 Reverse transcriptase using poly-(ra)-oligo(dt) as the template primer; NI=No inhibition
# Procedure, shortened: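 Purified p66/51 HIV-1 reverse transcriptase. Inhibition read as incorporation of [32P]-TTP into poly(rA)·oligo(dT) or of [32P]GTP into poly(rC)·oligo(dG) homopolymer template-primer. IC50 taken as concentration giving 50% inhibition.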
# CEM-SS [34] = assay: Fold resistance of HIV-1 RT containing the specified mutation A98G in CEM-SS cells.; assay type: functional, Homo sapiens
# CEM-SS [35] = assay: Fold resistance of HIV-1 RT containing the specified mutation Y181C in CEM-SS cells.; assay type: functional, Homo sapiens
# CEM-SS [36] = assay: Fold resistance of HIV-1 RT containing the specified mutation Y188C in CEM-SS cells.; assay type: functional, Homo sapiens
# CEM-SS [37] = assay: Fold resistance of HIV-1 RT containing the specified mutation K101E in CEM-SS cells.; assay type: functional, Homo sapiens
# CEM-SS [38] = assay: Fold resistance of HIV-1 RT containing the specified mutation V179D in CEM-SS cells.; assay type: functional, Homo sapiens
# CEM-SS [39] = assay: Fold resistance of HIV-1 RT containing the specified mutation K103N in CEM-SS cells; NC=No significant change in sensitivity; assay type: functional, cell-based; conditions: Homo sapiens
# CEM-SS [40] = assay: Fold resistance of the specific mutation in RT to the compound; S=Enhanced sensitivity; assay type: functional, cell-based; conditions: Homo sapiens
# CEM-SS [41] = assay: Fold resistance of HIV-1 RT containing the specified mutation V106A in CEM-SS cells.; assay type: functional, Homo sapiens
# CEM-SS [42] = assay: Fold resistance of HIV-1 RT containing the specified mutation 4X AZT in CEM-SS cells; S=Enhanced sensitivity; assay type: functional, cell-based; conditions: Homo sapiens
smiles,measurement,setting,value
COC(=O)c1cc(C(=CCCCC=O)c2cc(Cl)c(OC)c(C(=O)OC)c2)cc(Cl)c1OC,IC50,[1],4.2 µM
same,IC50,[2],4.9 µM
same,EC50,CEM-SS [3],Not Active
same,CC50,CCRF-CEM,9.6 µM
CCC(=O)CCCC=C(c1cc(Cl)c(OC)c(CO)c1)c1cc(Cl)c(OC)c(CO)c1,EC50,CEM-SS [3],Not Active
same,CC50,CCRF-CEM,14.2 µM
COC(=O)c1cc(C(=CCCc2ccccc2)c2cc(Br)c(OC)c(C(=O)OC)c2)cc(Br)c1OC,EC50,CEM-SS [3],Not Active
same,CC50,CCRF-CEM,31.5 µM
COC(=O)c1cc(C(=CCCCCN=[N+]=[N-])c2cc(Cl)c(OC)c(C(=O)OC)c2)cc(Cl)c1OC,IC50,[1],0.8 µM
same,IC50,[2],1.3 µM
same,EC50,CEM-SS [4],7.1 µM
same,CC50,CCRF-CEM,176 µM
COC(=O)CC=C(c1cc(Cl)c(OC)c(C(=O)OC)c1)c1cc(Cl)c(OC)c(C(=O)OC)c1,IC50,[1],> 100 µM
same,IC50,[2],2.2 µM
same,EC50,CEM-SS [3],Not Active
same,CC50,CCRF-CEM,13.3 µM
CCCCCC=C(c1cc(F)c(OC)c(C(=O)OC)c1)c1cc(F)c(OC)c(C(=O)OC)c1,IC50,[2],10 µM
same,EC50,CEM-SS [3],Not Active
same,CC50,CCRF-CEM,13.4 µM
CCNC(=O)OCCCCC=C(c1cc(Cl)c(OC)c(C(=O)OC)c1)c1cc(Cl)c(OC)c(C(=O)OC)c1,IC50,[1],1.2 µM
same,IC50,[2],3.2 µM
same,EC50,CEM-SS [3],Not Active
same,CC50,CCRF-CEM,8.4 µM
COC(=O)CCCC=C(c1cc(F)c(OC)c(C(=O)OC)c1)c1cc(F)c(OC)c(C(=O)OC)c1,selectivity ratio,[5],35.9
same,EC50,CEM-SS [4],1.9 µM
same,CC50,CCRF-CEM,68.3 µM
COC(=O)CCCC=C(c1cc(Br)c(OC)c(C(=O)OC)c1)c1cc(Br)c(OC)c(C(=O)OC)c1,IC50,[1],1 µM
same,EC50,[6],0.06 µM
same,Fold resistance,CEM-SS [7],10
same,Fold resistance,CEM-SS [8],158.5
same,EC50,CEM-SS [9],0.22 µM
same,EC50,CEM-SS [10],0.33 µM
same,EC50,CEM-SS [11],0.26 µM
same,IC50,[2],0.3 µM
same,selectivity ratio,[5],10000
same,Fold resistance,CEM-SS [12],58.3
same,EC50,CEM-SS [13],40.2 µM
same,EC50,CEM-SS [14],0.67 µM
same,EC50,CEM-SS [15],6.13 µM
same,EC50,CEM-SS [4],0.0013 µM
same,Fold resistance,CEM-SS [16],No significant changed
same,EC50,CEM-SS [17],0.42 µM
same,Fold resistance,CEM-SS [18],102
same,Fold resistance,CEM-SS [19],Enhanced sensitivity
same,Fold resistance,CEM-SS [20],4.3
same,Fold resistance,CEM-SS [21],28.8
same,EC50,CEM-SS [22],0.07 µM
same,Fold resistance,CEM-SS [23],7
same,EC50,CEM-SS [24],9.51 µM
same,EC50,CEM-SS [25],3.5 µM
same,Fold resistance,CEM-SS [26],670
same,Fold resistance,CEM-SS [27],5.5
same,Fold resistance,CEM-SS [28],No significant changed
same,CC50,CCRF-CEM,13 µM
same,EC50,CEM-SS [29],0.019 µM
same,Fold resistance,CEM-SS [30],3.7
same,EC50,CEM-SS [31],0.07 µM
same,EC50,CEM-SS [32],1.73 µM
COC(=O)c1cc(C(=CCCCCCl)c2cc(Cl)c(OC)c(C(=O)OC)c2)cc(Cl)c1OC,IC50,[33],Not Active
same,EC50,CEM-SS [4],50.5 µM
same,CC50,CCRF-CEM,> 316 µM
CCCCCC=C(c1cc(Br)c(OC)c(C(=O)OC)c1)c1cc(Br)c(OC)c(C(=O)OC)c1,Fold resistance,CEM-SS [34],2
same,Fold resistance,CEM-SS [35],>8
same,Fold resistance,CEM-SS [36],>8
same,Fold resistance,CEM-SS [37],>8
same,Fold resistance,CEM-SS [38],>8
same,Fold resistance,CEM-SS [39],No significant changed
same,Fold resistance,CEM-SS [40],Enhanced sensitivity
same,Fold resistance,CEM-SS [41],>8
same,Fold resistance,CEM-SS [42],Enhanced sensitivity

# Source: ChEMBL document CHEMBL1132112, “Novel modifications in the alkenyldiarylmethane (ADAM) series of non-nucleoside reverse transcriptase inhibitors” (J Med Chem, 1999)
